Experimental data as given in PubChem BioAssay AID602173 (The Scripps Research Institute Molecular Screening Center, 2012).
Activity calls are given as the source filed them.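 The calls were made as follows: active = change in binding activity of 20% or more in either direction; inactive = change in binding activity under 20%.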

System: HepG2 proliferation, sulforhodamine B absorbance, 7-10 days
Assay: growth effect on ER-negative hepatoma cells – cell-based, absorbance, HepG2, counter-screen for AHR activator project, late-stage follow-up (AID 602173)
Conditions: at 10 µM
How it was run: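 Material: Human hepatoma HepG2 cells, estrogen receptor-negative | Amount: 2,000 cells per well | Doses: One dose, 10 µM compound | Times: 24 h pre-culture, 37 °C exposure | Measured by: SRB absorbance at 490 nm, 650 nm corrected | Read-out: Stained cell mass as percent of DMSO-treated wells, negative for inhibition | Control set: DMSO-treated wells as vehicle reference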

SMILES	proliferation change, negative = inhibition
Cc1nc(N)nc(Nc2ccc(Cl)cc2)c1Br	-19.5% (inactive)
COc1ccc(NC(=O)c2cccc3c(Br)cccc23)cc1	-38.5%
COc1ccccc1NC(=O)c1ccc(C(=O)Nc2ccccc2OC)nc1	-49.8%
Cc1csc(SCC(=O)Nc2ccc(Cl)cn2)n1	12.2% (inactive)
Cc1nnc(N2C(=O)c3cccc4c([N+](=O)[O-])ccc(c34)C2=O)s1	-12.8% (inactive)
Cc1ccc(-c2cc(-c3cccs3)[nH]n2)c(O)c1	-97.5%
CCOC(=O)Cc1cc(-c2ccc(O)cc2)nc2ccc3ccccc3c12	-29%
Cc1c(-c2ccn[nH]2)cc(NC(=O)c2ccc(Cl)cc2)c(=O)n1N	-6% (inactive)
CCOc1ccc(-c2cc(C)n3nc(C(N)=O)cc3n2)cc1	11.8% (inactive)
Cn1c(C(=O)N2CCC(C(N)=O)CC2)cc2cc(Cl)ccc21	3.8% (inactive)
